Records with an inconclusive call do not appear. Active and inactive are the calls of the source.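 Rule for the calls, unless noted: active = growth inhibition above 25% in both replicates, a cutoff set 3 SD above the mean; inconclusive = above 25% in only one replicate; inactive = the rest.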
Tests used:
[1] = S. cerevisiae growth inhibition in permissive medium (OD615), pilot counter-assay for S. cerevisiae lifespan shortening project, permissive growth control (AID 705); details: OD615, 24 h, at 10 µM, active compounds read high
How it was run: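 System – S. cerevisiae with engineered DeaD lifespan system · Buffer or medium – SC raffinose/galactose permissive medium · Schedule – cells pre-grown 4 h, then 24 h compound exposure, 30 °C humidified · Technique – culture turbidity as optical density at 615 nm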

[2] = S. cerevisiae growth inhibition in restrictive medium, OD615, pilot screen, restrictive growth control, yeast lifespan reduction project (AID 706;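 active = growth inhibition above a set limit, 3 SD over mean compound inhibition, in both replicates, cut at about 43% in these data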;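 note: modified DeaD lifespan yeast strain shifted to restrictive glucose medium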); details: OD615, 48 h, at 10 µM, active compounds read high
How it was run: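 Material: engineered S. cerevisiae DeaD strain / Medium: glucose-based CSMM-D restrictive medium / Compound: single dose of 10 µM compound final, 0.25% DMSO / Timing: 4 h pre-incubation, 48 h exposure at 30 °C / Technique: OD615 absorbance reading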

[3] = doxorubicin toxicity protection in MRP-1 cells – H69AR cells, CellTiter-Glo, duplicate, MRP-1 activator project, pilot screen (AID 807;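 active = viability increase at or above a cutoff of the median across tested compounds plus 3 SD, cut at about 8.5% in these data, passing the limit was not always enough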;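 note: compound pretreatment 18-22 h then 72 h combined with doxorubicin; 0% = doxorubicin alone and 100% = vehicle without doxorubicin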); details: H69AR viability with doxorubicin, CellTiter-Glo luminescence; at 10 µM; active compounds read high
[4] = viability of PTEN-null HCT116 cells – cell-based, HCT116 clonal line, CellTiter-Glo, pilot screen (AID 824;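 active = viability at or below 27.92% in each of two runs, the all-compound median minus 4 SD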;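 note: 0% = 20 µM Hyamine control and 100% = vehicle cell control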); details: HCT116 PTEN-deleted viability, 60 h, at 10 µM, active compounds read low
[5] = RAM pathway blockade in budding yeast – dse1pr::URA3 reporter, 5-FOA selection, pilot screen (AID 869;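 active = inhibition over a set limit, the all-compound mean plus 3 SD, in both replicate runs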;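 note: 0% = DMSO wells with no growth and 100% = 10 µM 1-NA-PP1 with full growth; RAM network block rescues cells from 5-FOA so hits raise OD615 growth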); details: S. cerevisiae dse1pr::URA3 5-FOA growth, OD615, 2 d; at 10 µM; active compounds read high; strain carries analog-sensitive mutant Cbk1 kinase
[6] = RAM signaling pathway blockade in yeast – S. cerevisiae, Pdr1DBD-CYC8 efflux-inhibited sensitized strain, primary screen (AID 1298;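 active = RAM network inhibition above 8.4% in each of two replicates, 3 SD over the compound average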;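 note: 0% = DMSO untreated cells without growth and 100% = 10 µM 1-NA-PP1 full growth; higher means more yeast growth rescued from 5-FOA killing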); details: S. cerevisiae cbk1-as DSE1-URA3 strain, 5-FOA growth OD615, 2 d; at 50 µM; active compounds read high

COC(=O)C(CC(C)C)Oc1ccc2c(C)cc(=O)oc2c1 (stereo not given)
inactive: growth inhibition [1] -10.5% | growth inhibition [2] 5.8% | viability increase [3] -2.47% | viability [4] 92.6% | inhibition [5] 1.14% | RAM network inhibition [6] 1.38%

CCOC(=O)C(C(=O)Nc1cccc(C)n1)C1CCCCC1 (stereo not given)
inactive: growth inhibition [1] -6.76% | growth inhibition [2] -0.005% | viability increase [3] 1.76% | viability [4] 88.1% | inhibition [5] 3.22% | RAM network inhibition [6] 2.72%

COC(=O)C1=C(C)NC2=C(C(=O)CC(c3cccs3)C2)C1c1ccsc1 (stereo not given)
inactive: growth inhibition [1] -7.01% | growth inhibition [2] 2.53% | viability increase [3] -6.75% | viability [4] 40.1% | inhibition [5] 1.25% | RAM network inhibition [6] 4.86%

O=S(=O)(NCCc1csc(-c2cccnc2)n1)c1ccc2c(c1)OCCO2
inactive: growth inhibition [1] -5.61% | growth inhibition [2] 8.38% | viability increase [3] -0.72% | viability [4] 95.5% | inhibition [5] 1.71% | RAM network inhibition [6] -0.63%

C(=C\CSc1nnnn1-c1ccccc1)/CSc1nnnn1-c1ccccc1
inactive: growth inhibition [1] -9.57% | growth inhibition [2] -3.65% | viability increase [3] -1.58% | viability [4] 87.6% | inhibition [5] 3.83% | RAM network inhibition [6] 10%

Cc1cccc(-n2ncc3c(NCc4ccccc4)ncnc32)c1
inactive: growth inhibition [1] 5.07% | growth inhibition [2] 12.1% | viability increase [3] -5.25% | viability [4] 31.8% | inhibition [5] 1.38% | RAM network inhibition [6] 11.8%

COC(=O)c1c(C)oc2cc(Br)c(OCC(=O)C(C)(C)C)cc12
inactive: growth inhibition [1] -9.2% | growth inhibition [2] -14.9% | viability increase [3] -2.86% | viability [4] 90.9% | inhibition [5] 1.84% | RAM network inhibition [6] 3.84%

CC(C)(Oc1ccc(Cl)cc1)C(=O)Nc1ncccn1
inactive: growth inhibition [1] -5.31% | growth inhibition [2] -3.56% | viability increase [3] -2.32% | viability [4] 101% | inhibition [5] 1.61% | RAM network inhibition [6] 2.05%

Cc1ccc(N=Cc2c(O)n(C)c(=O)n(C)c2=O)nc1
inactive: growth inhibition [1] 5.8% | growth inhibition [2] 16.6% | viability increase [3] 0.03% | viability [4] 99.2% | inhibition [5] 1.89% | RAM network inhibition [6] -0.87%

CCCCN1C(=O)C(O)(CC(=O)c2ccco2)c2cc(Br)ccc21 (stereo not given)
inactive: growth inhibition [1] 2.79% | growth inhibition [2] 2.35% | viability increase [3] -6.26% | inhibition [5] -0.765% | RAM network inhibition [6] -1.34%
active: viability [4] 11.5%

O=C1C=C(NCc2ccco2)CC(c2ccc(Cl)cc2)C1 (stereo not given)
inactive: growth inhibition [1] -7.5% | growth inhibition [2] -22.3% | viability increase [3] -2.53% | viability [4] 66.6% | inhibition [5] 1.2% | RAM network inhibition [6] 3.64%

COc1cc2c(cc1OC)C(c1cccs1)NCC2 (stereo not given)
inactive: growth inhibition [1] -10.4% | growth inhibition [2] -8.06% | viability increase [3] -3.87% | viability [4] 92.6% | inhibition [5] 0.41% | RAM network inhibition [6] 4.46%

CCOc1ccccc1N(CC(=O)Nc1ccc2c(c1)OCO2)S(C)(=O)=O
inactive: growth inhibition [1] -8.59% | growth inhibition [2] -22.3% | viability increase [3] -0.96% | viability [4] 100% | inhibition [5] 1.7% | RAM network inhibition [6] -0.87%

CCOC(=O)N1CCN(C(=O)c2ccc(CN(c3ccc(C)c(C)c3)S(C)(=O)=O)cc2)CC1
inactive: growth inhibition [1] -11.1% | growth inhibition [2] -1.85% | viability increase [3] -2.96% | viability [4] 99.4% | inhibition [5] 0.115% | RAM network inhibition [6] 5.73%

O=C(CCn1nnc2ccccc21)N1CCC(O)(c2cccc(F)c2)CC1
inactive: growth inhibition [1] -3.14% | growth inhibition [2] -7.45% | viability increase [3] -2.75% | viability [4] 101% | inhibition [5] 2.4% | RAM network inhibition [6] 1.86%

COc1cc(NC(=O)COc2ccc(-n3cnnn3)cc2)c(OC)cc1Cl
inactive: growth inhibition [1] -3.27% | growth inhibition [2] -5.83% | viability increase [3] -5.31% | viability [4] 46.9% | inhibition [5] 2.55% | RAM network inhibition [6] 2.93%

O=c1[nH]c(SCc2ccccc2Cl)nc2c1CCC2
inactive: growth inhibition [1] -4.46% | growth inhibition [2] -1.71% | viability increase [3] -2.17% | viability [4] 96.9% | inhibition [5] 1.91% | RAM network inhibition [6] 1.7%

C=CCn1c(C)cc(C(=O)COc2nncc3ccccc23)c1C
inactive: growth inhibition [1] -10.3% | growth inhibition [2] -15% | viability increase [3] -2.37% | viability [4] 74.2% | inhibition [5] 2.32% | RAM network inhibition [6] 0.87%

COc1ccc(CCNC(=O)c2oc3ccc(S(=O)(=O)N4CCOCC4)cc3c2C)cc1OC
inactive: growth inhibition [1] -0.835% | growth inhibition [2] -1.39% | viability increase [3] -4.32% | viability [4] 78.8% | inhibition [5] 1.17% | RAM network inhibition [6] 3.69%

CCOc1ccccc1NC(=O)CSc1ccccc1
inactive: growth inhibition [1] -17.2% | growth inhibition [2] -2.58% | viability increase [3] -2.94% | viability [4] 85.8% | inhibition [5] 0.255% | RAM network inhibition [6] 2.06%

CN(CC1CCCO1)S(=O)(=O)c1ccc(C(=O)Nc2nc3cc4c(cc3s2)OCO4)cc1 (stereo not given)
inactive: growth inhibition [1] -9.44% | growth inhibition [2] -15.3% | viability increase [3] -4.33% | viability [4] 35.8% | inhibition [5] 2.66% | RAM network inhibition [6] 4.04%

CC(C)Cn1c(SCC(=O)NC2CCCc3ccccc32)nc(O)cc1=O (stereo not given)
inactive: growth inhibition [1] -3.38% | growth inhibition [2] 9.89% | viability increase [3] -2.62% | viability [4] 97.9% | inhibition [5] 1% | RAM network inhibition [6] 2.76%

Cc1ccc(N(CC(=O)NCc2ccco2)S(=O)(=O)c2ccccc2)cc1
inactive: growth inhibition [1] -10.9% | growth inhibition [2] -7.57% | viability increase [3] -4.6% | viability [4] 87.2% | inhibition [5] 1.1% | RAM network inhibition [6] 1.9%

O=C1C2C3C=CC(C3)C2C(=O)N1CCN1CCN(S(=O)(=O)c2ccc3ccccc3c2)CC1 (stereo not given)
inactive: growth inhibition [1] -8.82% | growth inhibition [2] 0.84% | viability increase [3] -5.03% | viability [4] 83.5% | inhibition [5] 1.27% | RAM network inhibition [6] 3.68%

Cc1csc(SCC(=O)c2ccc(S(=O)(=O)N3CCOCC3)cc2)n1
inactive: growth inhibition [1] 0.36% | growth inhibition [2] 21.8% | viability increase [3] -3.72% | viability [4] 98.2% | inhibition [5] 0.265% | RAM network inhibition [6] 7.03%

COc1cc(NC(=O)C2CC2)c(C(=O)O)cc1OC
inactive: growth inhibition [1] -3.4% | growth inhibition [2] 7.62% | viability increase [3] -2.58% | viability [4] 100% | inhibition [5] 1.68% | RAM network inhibition [6] -0.36%

CCc1cccc(C)c1NC(=O)CCCC(=O)O
inactive: growth inhibition [1] -0.24% | growth inhibition [2] -1.56% | viability increase [3] -1.29% | viability [4] 102% | inhibition [5] 0.44% | RAM network inhibition [6] -0.21%

COc1ccc(Oc2ccc(S(=O)(=O)N3CCCCC3)cc2S(=O)(=O)N2CCCCC2)cc1
inactive: growth inhibition [1] -4.96% | growth inhibition [2] -0.32% | viability increase [3] -3.43% | viability [4] 87.1% | inhibition [5] 1.56% | RAM network inhibition [6] 3.99%

COc1ccc(S(=O)(=O)N(CCc2ccccc2)CC(=O)N2CCOCC2)cc1
inactive: growth inhibition [1] -7.4% | growth inhibition [2] -6.06% | viability increase [3] -4.39% | viability [4] 96.6% | inhibition [5] 0.965% | RAM network inhibition [6] -0.36%

O=C(Nc1ccc(F)cc1)c1cc(S(=O)(=O)N2CCCCC2)cs1
inactive: growth inhibition [1] -4.36% | growth inhibition [2] 5.66% | viability increase [3] -2.46% | viability [4] 61.1% | inhibition [5] 2.75% | RAM network inhibition [6] -0.1%

COC(=O)C(C)Sc1nnc(-c2ccncc2)o1 (stereo not given)
inactive: growth inhibition [1] -6.28% | growth inhibition [2] -8.81% | viability increase [3] -0.71% | viability [4] 99.4% | inhibition [5] 1.64% | RAM network inhibition [6] 0.1%

COc1cc(C2CC(=O)C=C(O)C2)cc(OC)c1OC (stereo not given)
inactive: growth inhibition [1] -7.01% | growth inhibition [2] -6.56% | viability increase [3] 0.41% | viability [4] 99% | inhibition [5] 0.785% | RAM network inhibition [6] 5.78%

CCOC(=O)N1CCN(C(=O)CN(c2cccc(C)c2)S(=O)(=O)c2ccccc2)CC1
inactive: growth inhibition [1] -9.07% | growth inhibition [2] -2.69% | viability increase [3] -2.44% | viability [4] 97.8% | inhibition [5] -0.31% | RAM network inhibition [6] 0.62%

Fc1cccc(Cl)c1CSc1ncn[nH]1
inactive: growth inhibition [1] -4.97% | growth inhibition [2] 10.7% | viability increase [3] 0.29% | viability [4] 85.6% | inhibition [5] 0.52% | RAM network inhibition [6] 2.05%

CC(=O)c1c(C(C)=O)c(C)n(-c2nc(-c3ccccc3)c(C)s2)c1C
inactive: growth inhibition [1] 0.235% | growth inhibition [2] -11% | viability increase [3] -2.37% | viability [4] 91.4% | inhibition [5] 1.21% | RAM network inhibition [6] 4.01%

O=c1cc(NCc2ccco2)c2ccccc2o1
inactive: growth inhibition [1] -2.07% | growth inhibition [2] -3.13% | viability increase [3] -4.38% | viability [4] 96.7% | inhibition [5] 1.84% | RAM network inhibition [6] 1.33%

CCCOc1nc2c(c(=O)n(C)c(=O)n2C)n1Cc1cccc2ccccc12
inactive: growth inhibition [1] -12.5% | growth inhibition [2] -0.875% | viability increase [3] -4.04% | viability [4] 57.7% | inhibition [5] 0.84% | RAM network inhibition [6] 1.64%

CCC(C)C1C(C#N)=C(N)Oc2n[nH]c(C)c21 (stereo not given)
inactive: growth inhibition [1] -0.17% | growth inhibition [2] 7.77% | viability increase [3] -7.71% | viability [4] 62.9% | inhibition [5] 0.79% | RAM network inhibition [6] 6.1%

Cc1cccc(N(CC(=O)Nc2c(C)n(C)n(-c3ccccc3)c2=O)S(C)(=O)=O)c1
inactive: growth inhibition [1] -9.29% | growth inhibition [2] -0.62% | viability increase [3] -0.12% | viability [4] 106% | inhibition [5] 1.61% | RAM network inhibition [6] 1.64%

Cc1cccc(-n2c(=O)[nH]c3c(C(N)=O)nc(-c4ccccc4Cl)nc32)c1
inactive: growth inhibition [1] -7.62% | growth inhibition [2] -0.18% | viability increase [3] -7.67% | inhibition [5] 3.09% | RAM network inhibition [6] 3.41%
active: viability [4] 11.7%
